Results from ChEMBL document CHEMBL4480450, “Cytotoxic Germacrane-Type Sesquiterpene Lactones from the Whole Plant of Carpesium lipskyi” (J Nat Prod, 2019).

What was measured:
[1] = system: HL-60; assay: Cytotoxicity against human HL60 cells after 72 hrs by CCK8 assay; assay type: functional, cell-based; conditions: HL-60, 72 h
Outline: (§1)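 Cells seeded in 96-well plates and left overnight at 37 °C in humidified 5% CO2. Serial dilutions of the compounds added, then 72 h further incubation. CCK-8 reagent added for the last 4 h and absorbance read at 450 nm.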

[2] = system: A549; assay: Cytotoxicity against human A549 cells after 72 hrs by CCK8 assay; assay type: functional, cell-based; conditions: A549, 72 h; outline: as §1

Row | SMILES | IC50 [1] [µM] | IC50 [2] [µM]
1 | C=C1C(=O)O[C@H]2[C@H]1[C@H](OC(=O)/C(C)=C\C)C(=O)[C@H](C)CCC[C@](C)(O)[C@@H]2OC(=O)C(C)C | 3 | 4.7
2 | C=C1C(=O)O[C@H]2[C@H]1[C@H](OC(=O)C(C)C)C(=O)[C@H](C)CCC[C@](C)(O)[C@@H]2OC(=O)C(C)C | 5 | 5.2
3 | C=C1C(=O)O[C@@H]2[C@@H]1[C@H](O)[C@@H](OC(=O)C(C)C)[C@@H](C)CCC(=O)[C@](C)(O)[C@H]2OC(=O)C(C)C | 5.9 | 4
4 | C=C1C(=O)O[C@H]2[C@@H]1[C@@H](OC(=O)CC(C)C)[C@@]1(O)O[C@H](CC[C@H]1C)[C@](C)(O)[C@@H]2OC(=O)C(C)CC (stereo not given in full) | 5.6 | 6.7
5 | C=C1C(=O)O[C@H]2[C@@H]1[C@@H](OC(=O)CC(C)C)[C@@]1(O)O[C@H](CC[C@H]1C)[C@](C)(O)[C@@H]2OC(=O)C(C)C | 6.2 | 10.3
6 | C=C1C(=O)O[C@H]2[C@@H]1[C@H](OC(=O)CC(C)C)C(=O)[C@H](C)C[C@H]1O[C@@H]1[C@](C)(O)[C@@H]2OC(=O)C(C)C | 2.8 | > 10
7 | C=C1C(=O)O[C@H]2[C@H]1[C@@H](O)[C@H](OC(=O)CC(C)C)[C@H](C)CCC(=O)[C@](C)(O)[C@@H]2OC(=O)C(C)C (relative stereo) | 5.5 | 6.2
8 | COc1cccc2c1C(=O)c1c(O)c3c(c(O)c1C2=O)C[C@@](O)(C(=O)CO)C[C@@H]3O[C@H]1C[C@H](N)[C@H](O)[C@H](C)O1 [DOXORUBICIN] |  | 0.4
